From ChEMBL document CHEMBL2046347, “Structure-activity relationships in human Toll-like receptor 2-specific monoacyl lipopeptides” (J Med Chem, 2012) come the findings set out here.

Holding throughout (format): functional, cell-based
Assay [1] concerns the target Toll-like receptor 2 (Homo sapiens) (UniProt O60603). Description: Agonist activity at human TLR2 expressed in HEK293 cells assessed as NFkappaB translocation at 10 uM after 12 hrs by secretory alkaline phosphatase reporter gene assay. (In a reporter assay the amount or activity of a reporter protein is the signal.)
Assay [2] concerns the target Toll-like receptor 2 (Mus musculus) (UniProt Q9QUN7). Description: Agonist activity at mouse TLR2 expressed in HEK293 cells assessed as NFkappaB translocation after 12 hrs by secretory alkaline phosphatase reporter gene assay. In a few lines:
(§1)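 HEK293 cells stably carrying human or murine TLR2 plus an NF-κB-driven secreted alkaline phosphatase reporter, kept in selection medium with zeocin and normocin. Seeded at ~10⁵ cells/mL and grown to confluency, then exposed to serially diluted compounds for 12 h. Secreted phosphatase in supernatant read colorimetrically at 620 nm with an alkaline phosphatase-specific chromogen in detection medium.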

For assay [3] the target is unchanged. The assay is described as follows: Antagonistic activity at mouse TLR2 expressed in HEK293 cells assessed as inhibition of PAM2CS-induced NFkappaB translocation by secretory alkaline phosphatase reporter gene assay. In a few lines: (§2)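 Reporter HEK293 lines (human or murine TLR2, NF-κB-inducible secreted alkaline phosphatase) plated at ~10⁵ cells/mL. Stimulated with PAM2CS (1 μg/mL) or lipoteichoic acid (1 μg/mL) in the presence of graded test-compound concentrations. Phosphatase activity in supernatant measured spectrophotometrically at 620 nm using a phosphatase-specific chromogen.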

Assay [4] deals with Toll-like receptor 2 (Homo sapiens) (UniProt O60603). The assay is described as follows: Antagonistic activity at human TLR2 expressed in HEK293 cells assessed as inhibition of PAM2CS-induced NFkappaB translocation by secretory alkaline phosphatase reporter gene assay. In short, it runs like this: as §2
Sequence of Toll-like receptor 2 (Homo sapiens) (O60603 whole entry): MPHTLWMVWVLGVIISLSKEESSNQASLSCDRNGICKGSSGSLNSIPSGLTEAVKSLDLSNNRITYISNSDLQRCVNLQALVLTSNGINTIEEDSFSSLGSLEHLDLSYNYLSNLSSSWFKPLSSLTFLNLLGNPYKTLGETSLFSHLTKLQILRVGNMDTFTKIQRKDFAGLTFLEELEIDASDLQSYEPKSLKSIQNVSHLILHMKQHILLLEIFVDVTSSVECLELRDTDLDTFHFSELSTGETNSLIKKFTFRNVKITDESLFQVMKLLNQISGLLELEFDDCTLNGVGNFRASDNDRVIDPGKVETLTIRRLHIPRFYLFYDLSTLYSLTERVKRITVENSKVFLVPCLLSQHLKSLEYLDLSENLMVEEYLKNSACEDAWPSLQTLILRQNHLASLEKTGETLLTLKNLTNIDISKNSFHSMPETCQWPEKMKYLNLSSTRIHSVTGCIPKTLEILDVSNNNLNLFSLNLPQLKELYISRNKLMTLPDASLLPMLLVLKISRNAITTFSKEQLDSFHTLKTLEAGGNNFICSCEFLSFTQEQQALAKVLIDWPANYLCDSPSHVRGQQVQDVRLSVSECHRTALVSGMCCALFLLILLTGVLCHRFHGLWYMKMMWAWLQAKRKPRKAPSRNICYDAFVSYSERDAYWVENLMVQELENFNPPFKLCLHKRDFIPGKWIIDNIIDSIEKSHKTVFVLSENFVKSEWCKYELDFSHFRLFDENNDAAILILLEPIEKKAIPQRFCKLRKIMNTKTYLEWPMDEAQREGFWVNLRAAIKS
Assay [5] shares this target. Description: Antagonistic activity at human TLR2 expressed in HEK293 cells assessed as inhibition of lipoteichoic acid-induced NFkappaB translocation by secretory alkaline phosphatase reporter gene assay. In short, it runs like this:
as §2

The target of assay [6] is Toll-like receptor 2 (Mus musculus) (UniProt Q9QUN7). The assay is described as follows: Antagonistic activity at mouse TLR2 expressed in HEK293 cells assessed as inhibition of lipoteichoic acid-induced NFkappaB translocation by secretory alkaline phosphatase reporter gene assay. In a few lines:
as §2

Assay [7] addresses Toll-like receptor 2 (Homo sapiens) (UniProt O60603). The assay is described as follows: Agonist activity at human TLR2 expressed in HEK293 cells assessed as NFkappaB translocation after 12 hrs by secretory alkaline phosphatase reporter gene assay. In short, it runs like this:
as §1

Active and inactive are the calls of the source. The rule behind the calls is not given here.

Sequence of Toll-like receptor 2 (Mus musculus) (Q9QUN7 whole entry): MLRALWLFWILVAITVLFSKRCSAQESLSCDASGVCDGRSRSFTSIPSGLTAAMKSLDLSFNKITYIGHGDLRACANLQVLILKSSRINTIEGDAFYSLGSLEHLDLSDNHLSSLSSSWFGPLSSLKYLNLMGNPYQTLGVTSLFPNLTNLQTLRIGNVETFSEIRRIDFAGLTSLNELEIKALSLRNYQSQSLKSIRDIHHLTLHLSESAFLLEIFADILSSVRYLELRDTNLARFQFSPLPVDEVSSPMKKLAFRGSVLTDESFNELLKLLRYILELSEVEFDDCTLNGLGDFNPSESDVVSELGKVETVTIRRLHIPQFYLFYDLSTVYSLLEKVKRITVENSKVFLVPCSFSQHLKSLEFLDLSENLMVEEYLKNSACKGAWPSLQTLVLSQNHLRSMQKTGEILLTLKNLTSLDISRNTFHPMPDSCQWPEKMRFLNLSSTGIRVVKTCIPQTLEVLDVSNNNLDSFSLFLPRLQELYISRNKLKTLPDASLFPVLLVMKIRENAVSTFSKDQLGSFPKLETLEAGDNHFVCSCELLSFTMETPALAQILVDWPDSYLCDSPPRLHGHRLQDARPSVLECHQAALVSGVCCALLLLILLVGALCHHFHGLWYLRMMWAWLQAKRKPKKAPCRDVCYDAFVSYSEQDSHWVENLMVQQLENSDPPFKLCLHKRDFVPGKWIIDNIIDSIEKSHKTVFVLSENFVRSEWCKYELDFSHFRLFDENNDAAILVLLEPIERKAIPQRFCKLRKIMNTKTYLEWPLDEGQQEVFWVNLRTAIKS

With `CCCCCCCCCCCCCCNCC(=O)OCCSC[C@H](N)C(=O)N[C@@H](CO)C(=O)OC`, in assay [1], the result was inactive.
As to `CCCCCCCCCCCCCCCC(=O)OCCSC[C@H](NC(=O)CCC)C(=O)N[C@@H](CO)C(=O)OC`, the outcome in assay [2] was inactive.
Take `COC(=O)[C@H](CO)NC(=O)[C@@H](N)CSCCOC(=O)c1cccc(-c2ccccc2)c1`: the inhibition result in assay [3], in assay [4], in assay [5] and in assay [6] was “inactive” throughout. Also, the result in assay [1] was inactive.
Take `CCCCCCCCCCCCCCCC(=O)OCCSC[C@H](NC(=O)C(Cl)(Cl)Cl)C(=O)N[C@@H](CO)C(=O)OC`: the outcome in assay [7] was inactive.
Consider `CCCCCCCCCCCCCCCCN[C@@H](CSCCOC(=O)CCCCCCCCCCCCCCC)C(=O)N[C@@H](CO)C(=O)OC`, for which the outcome in assay [1] was inactive.
Take `CCCCCCCCCCCCCCCC(=O)OCCSC[C@H](NCC)C(=O)N[C@@H](CO)C(=O)OC`: the result in assay [1] was inactive.
As for `CCCCCCCCCCCC(=O)OCCSC[C@H](N)C(=O)N[C@@H](CO)C(=O)OC`, the inhibition result in assay [3], in assay [4], in assay [5] and in assay [6] was “inactive” throughout. Moreover, in assay [1], the result was inactive.
Turning to `CCCCCCCCCCCCCCCC(=O)OCCSC[C@H](NS(=O)(=O)c1ccc(C)cc1)C(=O)N[C@@H](CO)C(=O)OC`, the outcome in assay [7] was inactive.
As for `CCCCCCCCCCCCCCCC(=O)OCCSC[C@H](NC(C)=O)C(=O)N[C@@H](CO)C(=O)OC`, the result in assay [2] was inactive.
For the molecule `CCCCCCCCCCCCCCCC(=O)OCCSC[C@H](NS(=O)(=O)C(F)(F)F)C(=O)N[C@@H](CO)C(=O)OC`, in assay [7], the outcome was inactive.
Consider `CCCC(=O)OCCSC[C@H](N)C(=O)N[C@@H](CO)C(=O)OC`, for which the inhibition result in assay [3], in assay [4], in assay [5] and in assay [6] was “inactive” throughout. Moreover, in assay [1], the result was inactive.
For the molecule `CCCCCCCCCCCCCCCC(=O)OCCSC[C@H](NS(C)(=O)=O)C(=O)N[C@@H](CO)C(=O)OC`, in assay [7], the result was inactive.
As to `CCCCCCCCCCCCCCN(CCCCCCCCCCCCCC)CC(=O)OCCSC[C@H](N)C(=O)N[C@@H](CO)C(=O)OC`, the result in assay [1] was inactive.
Consider `COC(=O)[C@H](CO)NC(=O)[C@@H](N)CSCCOC(=O)c1ccc(-c2ccc(-c3ccccc3)cc2)cc1`, for which the inhibition entry in assay [3], in assay [4], in assay [5] and in assay [6] was “inactive” throughout. Besides, the result in assay [1] was inactive.
As to `CCCCCCCCCCCCCCCCCC(=O)OCCSC[C@H](N)C(=O)N[C@@H](CO)C(=O)OC`, the outcome in assay [2] was inactive.
Regarding `CCCCCCCC(=O)OCCSC[C@H](N)C(=O)N[C@@H](CO)C(=O)OC`, the inhibition entry in assay [3], in assay [4], in assay [5] and in assay [6] was “inactive” throughout. Further, the outcome in assay [1] was inactive.
For the molecule `CCCCCCCCCCCCCCCC(=O)OCCSC[C@H](N)C(=O)N[C@@H](COC(C)=O)C(=O)OC`, in assay [7], the outcome was Active.
Turning to `CCCCCCCCCCCCCCCC(=O)OCCSC[C@H](NCCCCCCCC)C(=O)N[C@@H](CO)C(=O)OC`, in assay [1], the result was inactive.
Take `CCCCCCCCCCCCCCCC(=O)OCCSC[C@H](NC(=O)CCCCCCC)C(=O)N[C@@H](CO)C(=O)OC`: in assay [2], the result was inactive.
As for `CCCCCCCCCCCCCCCC(=O)OCCSC[C@H](N)C(=O)N[C@@H](CO)C(=O)OC`, the outcome in assay [2] was inactive.
On to `CCCCCCCCCCCCCCCC(=O)N[C@@H](CSCCOC(=O)CCCCCCCCCCCCCCC)C(=O)N[C@@H](CO)C(=O)OC`, for which, in assay [1], the outcome was inactive.
In the case of `COC(=O)[C@H](CO)NC(=O)[C@@H](N)CSCCOC(=O)c1ccc(-c2ccccc2)cc1`, the inhibition result in assay [3], in assay [4], in assay [5] and in assay [6] was “inactive” each time. Further, in assay [1], the result was inactive.
